T cell HTS – modulators of CD8 T cell-vesicle binding, primary screen, mouse 2C CD8+ T cells, flow cytometry; 2C CD8+ T cell-vesicle binding; hits give low values; hit rate 0.068% among 330,000; AID 2052, 2009; response (vesicle binding), % at 7 µM;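 active = response, share of CD8 T cells binding vesicles, and their 90th percentile fluorescence all below set limits, cut at about 80% in these data, passing the limit was not always enough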;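 also: values below 100% mean blocked vesicle binding to the CD8+ T cells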
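incubation = binding step 1.5 h, 37 °C, antibody labelling 20 min, ice | test system = 2C mouse CD8+ T cells | read-out basis = percent CD8+ FL2 mean versus row control | controls = Peptide-free naked vesicles (low) and QL9 vesicles with 0.7% DMSO vehicle (high) | detection = flow cytometry of vesicle-bound cells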
Rce1 inh – yeast Rce1p protease inhibitors, primary screen, biochemical, fluorescence, cell-free homogeneous; CAAX prenyl protease 2 (Saccharomyces cerevisiae (strain ATCC 204508 / S288c)), Q03530; yeast membranes, quenched prenylated peptide cleavage fluorescence; calls only; hit rate 0.27% among 290,000;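 active = fall in fluorescence gain of 50% or more versus controls, with final raw signal at or below 3038400; inconclusive = same 50% fall but final raw signal above 3038400; inactive = fall in fluorescence gain under 50%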;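 also: plate controls were neutral control wells for no effect and wells lacking membranes for full effect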
Target sequence (Q03530 whole entry, looked up): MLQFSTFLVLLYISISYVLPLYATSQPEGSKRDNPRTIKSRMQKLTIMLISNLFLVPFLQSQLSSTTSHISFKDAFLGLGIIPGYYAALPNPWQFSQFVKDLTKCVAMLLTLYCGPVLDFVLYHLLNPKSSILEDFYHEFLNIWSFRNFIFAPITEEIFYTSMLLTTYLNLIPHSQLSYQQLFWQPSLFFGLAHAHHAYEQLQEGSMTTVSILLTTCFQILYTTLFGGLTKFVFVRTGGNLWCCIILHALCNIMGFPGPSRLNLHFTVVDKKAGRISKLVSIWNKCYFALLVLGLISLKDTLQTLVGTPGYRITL
GRK2 inh – compounds blocking aptamer binding on GRK2 – biochemical, human GRK2, bead flow cytometry, HTS, primary screen; Beta-adrenergic receptor kinase 1 (Homo sapiens), P25098; FAM-aptamer displacement from GRK2; inhibition of aptamer binding, % at 10 µM; hit rate 0.59% among 330,000;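 active = inhibition of aptamer binding above 40%, roughly 3 SD of noise, on plates passing a quality check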;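 also: median bead fluorescence of bound FAM aptamer so fluorescent compounds give negative values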
Rin1 Abl inh – inhibitors of Rin1-Abl protein binding, primary screen, biochemical, TR-FRET. Tyrosine-protein kinase ABL1 (Homo sapiens) + Ras and Rab interactor 1 (Homo sapiens), …. inhibition, % at 7.35 µM. hit rate 0.4% among 360,000. AID 588664, 2011; in the data active = inhibition above about 5%, passing the limit was not always enough
Myeloid diff MLP – induction of myeloid progenitor differentiation, primary screen, cell-based, flow cytometry, MLPCN library. ER-HoxA9 myeloid progenitors, lysozyme-GFP differentiation. calls only at 10 µM. hit rate 1% among 360,000. AID 624256, 2012;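 active = normalized GFP-positive differentiation at or above the plate's own cutoff, the solvent-only control mean plus 3 SD; inconclusive = no clear call, values can overlap the other calls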;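 also: cells exposed to compound for four days before flow analysis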
SKN-1 block – suppressors of acrylamide-induced Pgst-4::GFP reporter in worms, primary screen, SKN-1 inhibitor project, whole organism, uHTS, GFP/RFP fluorescence ratio, strain VP596. inhibition, % at 21.8 µM. C. elegans VP596 Pgst-4::GFP/RFP ratio, 24 h. hit rate 0.49% among 360,000. AID 624304, 2012;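 active = interference check ratio from 0.5 to 1.5 plus GFP to RFP signal ratio inhibition reaching or exceeding a fixed threshold, cut at about 30% in these data, passing the limit was not always enough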
Myeloid diff CP1 – inducers of myeloid progenitor differentiation, confirmation, cell-based, GFP/Mac1 flow cytometry, cherry pick 01; calls only; shares compounds with Myeloid diff MLP; ER-HoxA9 myeloid progenitors, GFP/Mac1 double-positive flow; hit rate 2% among 2,300;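 active = share of green or green-and-red cells above 9 and 9% in run 1 or 4 and 3% in run 2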
GFP autofluor – flagged as fluorescent in myeloid differentiation counter-screen; AID 651707; ER-HoxA9 myeloid progenitors, no estrogen, GFP autofluorescence flow cytometry; vehicle wells 0%, positive control 100%; fluorescence response, % (test concentration not listed); shares compounds with Myeloid diff MLP; hit rate 7.4% among 2,300;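 active = over 5% cells positive for green fluorescent reporter, or over 2% positive for both it and APC stain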;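 also: range taken on the double positive population between DMSO and positive control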
The depositor's hits bear a star; i = inactive; ? = inconclusive; nt = no result given; + = active, no number. Rows were chosen to be rich in hits. Some 2.6% of all compounds tested hit in one or more screens of this group.

SMILES	T cell HTS	Rce1 inh	GRK2 inh	Rin1 Abl inh	Myeloid diff MLP	SKN-1 block	Myeloid diff CP1	GFP autofluor
COc1ccc2c(c1)C(CC(C)=O)N(c1ccc(-c3cccs3)cc1)C(c1ccsc1)=C2 (centres undefined)	nt	nt	nt	nt	+	-1	i	0
COc1ccc(S(=O)(=O)N/N=C(/C)c2ccncc2)cc1OC	341	i	0	0	i	-1	nt	nt
CCOC(=O)c1[nH]c(C)c(CN(C(C)=O)c2ccc(OCC)cc2)c1C	286	i	3	6	i	2	nt	nt
CC(C)NCC(=O)Nc1c2c(nc3ccccc13)CCC2	i	i	0	-2	i	10	nt	nt
COc1ccc(NC(=O)/C(=C\c2ccco2)NC(=O)c2ccco2)cc1	413	i	2	0	i	5	i	0
COc1ccccc1-c1cnc2c(c1)C(=O)N([C@@H](C)CO)C[C@H](C)[C@H](CN(C)C)O2	nt	nt	nt	2	i	9	nt	nt
COc1ccc(C2C(=O)N(C3CCCCC3)CC(=O)N2Cc2ccc3c(c2)OCO3)cc1 (centres undefined)	241	i	2	8	i	3	i	4
O=C1C2CC=CCC2C(=O)N1CNc1ccccc1 (centres undefined)	409	i	1	0	i	8	nt	nt
CCOCCCNC(=O)Cc1c(C(=O)O)[nH]c2ccc(Cl)cc12	543	i	0	-2	i	4	i	0
O=C(NC1CCCCC1)C(Cc1ccccc1)NS(=O)(=O)c1cccs1 (centres undefined)	482	i	3	3	i	-7	i	1
COc1cccc(CNC(=O)C(CCSC)NS(=O)(=O)c2ccc3c(c2)oc(=O)n3C)c1 (centres undefined)	154	i	0	1	i	1	i	5.8*
CC(=O)NN1C(=O)/C(=C\c2ccc(C)cc2)SC1=S	294	i	0	0	i	17	nt	nt
Clc1ccc(Oc2nc(Oc3ccc(Cl)cc3)nc(N3CCOCC3)n2)cc1	367	i	1	3	+	1	i	1
COC(=O)C[C@@H]1C=C[C@@H](NC(=O)c2ccccc2F)[C@@H](CO)O1	nt	nt	nt	nt	i	-13	i	0
COc1ccc(/C=C(\NC(=O)c2ccco2)C(=O)Nc2ccc(C(C)=O)cc2)cc1	248	i	0	0	i	7	nt	nt
Cc1ccc(/C=C2\C(=O)Nc3ccccc32)o1	312	i	4	-2	?	9	nt	nt
COc1ccc(OC)c(C(=O)N(C[C@H]2CC[C@@H]([C@@H]3CC[C@H](CO)O3)O2)C(C(=O)NC(C)(C)C)c2ccc(-c3ccccc3)cc2)c1 (some centres undefined)	nt	nt	1	-3	i	-9	nt	nt
COc1ccc2nc3ccccc3nc2c1NC(=O)c1ccc(Br)cc1	196	i	1	-1	+	10	i	5.4*
CC1(C)CC(=O)C=C(C#CC2(O)CCCCC2)C1	nt	nt	nt	-5	?	11	i	0
O=C(O)c1cc(NC(=O)c2ccc3c(c2)C(=O)N(Cc2ccccc2)C3=O)cc(C(=O)O)c1	231	i	5	2	i	1	nt	nt
COc1ccc(NC(=O)c2ccc([N+](=O)[O-])s2)c([N+](=O)[O-])c1	213	i	4	3	i	-18	i	0
COc1ccc(C(=O)Nc2cccc(N(C)S(C)(=O)=O)c2)cc1OC	349	i	0	6	i	-6	i	0
CCN1CCN(c2cc(C)c3cc(NC(=S)N4CC(C)CC(C)C4)ccc3n2)CC1 (centres undefined)	nt	i	nt	-2	i	-7	nt	nt
COc1ccc(-c2csc(-c3ccc(O)cc3)n2)cc1	452	i	2	-1	?	-3	nt	nt
Cn1c(Cc2ccccc2)nnc1SCC(=O)Nc1ccccc1N1CCOCC1	202	i	2	-2	i	27	i	0
SMILES	T cell HTS	Rce1 inh	GRK2 inh	Rin1 Abl inh	Myeloid diff MLP	SKN-1 block	Myeloid diff CP1	GFP autofluor
C[C@]1(C(=O)NCCCNc2ncc(C(F)(F)F)cc2Cl)C=C[C@@H](Cc2ccccc2)N1C(=O)c1ccccc1	nt	i	nt	1	i	9	i	0
Cc1ccc(S(=O)(=O)N2CCOCC2)cc1NC(=O)COC(=O)/C=C/c1ccc(F)cc1	236	nt	0	-1	i	-9	i	0
CCOc1ccccc1C(C(=O)NCCOC)N(CCOC)C(=O)Cn1nnc2ccccc21 (centres undefined)	168	i	1	1	i	3	i	0
COc1ccccc1Oc1nnnn1-c1ccc(C(N)=O)cc1	455	i	0	2	i	-2	i	1
Cc1csc(SCC(=O)Nc2sc3c(c2C#N)CCC3)n1	148	i	0	3	i	-5	i	1
Cc1ccc2c(c1)CCCN2C(=O)c1ccc2c(c1)OCO2	370	i	1	-3	i	-9	i	0
N#Cc1c(N)nc(SCc2ccccn2)c(C#N)c1-c1cccs1	325	i	1	0	i	-1	i	0
Cc1ccc(Nc2c(-c3ccccn3)nc3cc(C)ccn23)cc1	190	i	1	-6	i	-9	i	0
O=C(NCCCCc1ccccc1)C12CN(Cc3ccccc3)CC1C(c1ccc([N+](=O)[O-])cc1)=NO2 (centres undefined)	451	i	0	2	+	3	i	0
COc1cc(C2C3=C(CC(c4ccco4)CC3=O)Nc3ccccc3N2C(C)=O)cc(OC)c1OC (centres undefined)	431	i	0	-1	i	9	nt	nt
COC(=O)c1sc2ccccc2c1-n1cccc1C(=O)C(=O)Nc1ccccc1	212	i	1	-4	i	17	i	0
ClCCn1cnc2c(SCc3ccccc3Cl)ncnc21	nt	nt	nt	0	i	13	i	4
COc1ccc(C2SCC(=O)N2c2c(C)n(C)n(-c3ccccc3)c2=O)cc1OC (centres undefined)	332	i	0	1	+	18	i	0
C/C(Sc1nnc(Cc2ccccc2)o1)=C(\O)c1ccccc1	nt	nt	nt	4	i	22	nt	nt

Screening results deposited in PubChem by several laboratories.
